In data set [1] the test system is RBL-2H3. Description: Cytotoxicity against rat RBL2H3 cells assessed as inhibition of cell proliferation up to 4000 nM after 24 hrs by CCK8 assay. Type of data set: cell-based. The following applies: rbl-2h3, 24 h. The essentials:
(§1)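 RBL-2H3 cells seeded 10^5/well, 12 h at 37 °C, 5% CO2, then exposed to drug in DMEM for 24 h at 37 °C; medium replaced with serum-containing medium, CCK-8 (WST-8) added, absorbance at 450 nm after 1 h. Relative viability vs control, n = 4, Student's t-test p < 0.05.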

The test system of data set [2] is RBL-2H3. The data set can be described thus: Anti-inflammatory activity in DNP-IgE-stimulated rat RBL2H3 cells assessed as reduction of IL4 secretion pretreated for 10 mins followed by DNP-HSA stimulation measured after 1 hr by ELISA.
Data set [3] deals with RBL-2H3. The data set can be described thus: Anti-inflammatory activity in DNP-IgE-stimulated rat RBL2H3 cells assessed as reduction of IL4 secretion at >20 nM pretreated for 10 mins followed by DNP-HSA stimulation measured after 1 hr by ELISA. Type of data set: functional, cell-based. The essentials: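 RBL-2H3 cells, 2.5 × 10^4/well, cultured overnight, then sensitised 2 h with 50 ng/mL anti-DNP IgE in DMEM/10% FBS at 37 °C, 5% CO2. After washing, drug added in DMF (0.05% final). After 10 min, challenged with DNP-HSA (50 ng/mL final) for 1 h. Supernatant rat IL-4 measured by ELISA on Luminex multiplex system. Mean ± SEM, n = 3.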

In data set [4] the test system is RBL-2H3. Description: Cytotoxicity against rat RBL2H3 cells assessed as inhibition of cell proliferation at >5 nM after 24 hrs by CCK8 assay. In kind it is cell-based. The settings on record: rbl-2h3, 24 h.
Data set [5] deals with RBL-2H3. The data set can be described thus: Anti-inflammatory activity in DNP-IgE-stimulated rat RBL2H3 cells assessed as reduction of IL4 secretion at >2000 nM pretreated for 10 mins followed by DNP-HSA stimulation measured after 1 hr by ELISA. In kind it is functional, cell-based. In outline:
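RBL-2H3 cells (2.5 × 10^4/well, cultured overnight in DMEM + 10% FBS, penicillin/streptomycin, 37 °C, 5% CO2) sensitized 2 h with 50 ng/mL anti-DNP IgE, washed, then drug in DMF (0.05% final) added 10 min before DNP-HSA (50 ng/mL final); IL-4 in supernatant after 1 h by rat IL-4 ELISA/Luminex. IC50 from dose–response curves.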

Data set [6] has as its system RBL-2H3. The data set can be described thus: Cytotoxicity against rat RBL2H3 cells assessed as inhibition of cell proliferation at >40 nM after 24 hrs by CCK8 assay. Type of data set: cell-based. The settings on record: rbl-2h3, 24 h. In outline: as §1

This passage reports Activity and IC50 results from ChEMBL document CHEMBL4266052, “Evaluation of Inhibitory Activities of UK-2A, an Antimycin-Type Antibiotic, and Its Synthetic Analogues against the Production of Anti-inflammatory Cytokine IL-4” (J Nat Prod, 2018).

Each structure is given as a SMILES string. pIC50: −log10 of the molar value. Activity calls are given as the source filed them. No cut-off for these calls is given here.

In the case of `CC(C)C(=O)O[C@H]1[C@H](C)OC(=O)[C@@H](NC(=O)c2cccc(NC=O)c2O)COC(=O)[C@@H]1Cc1ccccc1`, the Activity result with RBL-2H3 [1] is “Non-Toxic”. For the same compound, the pIC50 with RBL-2H3 [2] was 7.38.

Turning to `CCCC[C@H]1C(=O)O[C@H](C)[C@H](NC(=O)c2cccc(NC=O)c2O)C(=O)O[C@@H](C)[C@@H]1OC(=O)CC(C)C` [ANTIMYCIN A3], in the data set with RBL-2H3 [3], the outcome was Active. The Activity result in the data set on RBL-2H3 [4] was “Toxic”.

Take `COc1ccnc(C(=O)N[C@H]2COC(=O)[C@H](Cc3ccccc3)[C@@H](OC(=O)CC(C)C)[C@H](C)OC2=O)c1O`: the Activity result in the data set on RBL-2H3 [1] was “Non-Toxic”. Also, in the data set with RBL-2H3 [2], the negative logarithm of the IC50 (pIC50) is 5.36.

Take `COc1ccnc(C(=O)N[C@H]2COC(=O)[C@H](Cc3ccccc3)[C@@H](OC(=O)C(C)C)[C@H](C)OC2=O)c1O`: in the data set with RBL-2H3 [5], the outcome was Active. The Activity entry in the data set with RBL-2H3 [1] is on record as “Non-Toxic”. For the same compound, the pIC50 in the data set on RBL-2H3 [2] is 5.86.

Take `CCC[C@H]1C(=O)O[C@H](C)[C@H](NC(=O)c2cccc(NC=O)c2O)C(=O)O[C@@H](C)[C@@H]1OC(=O)CC(C)C`: the result in the data set with RBL-2H3 [3] was Active. In addition, in the data set on RBL-2H3 [4], the Activity result is recorded as “Toxic”.

In the case of `CCCCCC[C@H]1C(=O)O[C@H](C)[C@H](NC(=O)c2cccc(NC=O)c2O)C(=O)O[C@@H](C)[C@@H]1OC(=O)CC(C)C` [ANTIMYCIN A], in the data set on RBL-2H3 [3], the outcome was Active. Moreover, the Activity result with RBL-2H3 [4] was “Toxic”.

Regarding `CCCC[C@H]1C(=O)OC[C@H](NC(=O)c2nccc(OC)c2O)C(=O)O[C@@H](C)[C@@H]1OC(=O)C(C)C`, the Activity entry in the data set with RBL-2H3 [1] was “Non-Toxic”.

For `CC(C)C(=O)O[C@H]1[C@H](C)OC(=O)[C@@H](NC(=O)c2cccc(NC=O)c2O)[C@@H](C)OC(=O)[C@@H]1Cc1ccccc1` [SPLENOCIN B], the outcome with RBL-2H3 [3] was Active. Also, the Activity entry with RBL-2H3 [6] is “Toxic”.

On to `CCCCC[C@H]1C(=O)O[C@H](C)[C@H](NC(=O)c2cccc(NC=O)c2O)C(=O)O[C@@H](C)[C@@H]1OC(=O)CC(C)C`, for which, in the data set on RBL-2H3 [3], the result was Active. In the data set with RBL-2H3 [4], the Activity result is given as “Toxic”.
